According to ChEMBL document CHEMBL4024792, “(N-Hydroxycarbonylbenylamino)quinolines as Selective Histone Deacetylase 6 Inhibitors Suppress Growth of Multiple Myeloma in Vitro and in Vivo” (J Med Chem, 2018):

Key:
Histone deacetylase 5 = Histone deacetylase 5 (Homo sapiens, UniProt Q9UQL6); test: Inhibition of recombinant human C-terminal His-tagged HDAC5 (656 to 1122 residues) expressed in insect cells using Boc-K(Ac)-AMC as substrate after 60 mins by fluorescence assay
Histone deacetylase 8 = target: T1, Histone deacetylase 8 (Homo sapiens, UniProt Q9BY41); test: Inhibition of recombinant human C-terminal His-tagged/N-terminal Strep2-tagged HDAC8 (1 to 377 residues) expressed in insect cells using RHK-K(Ac)-AMC as substrate after 60 mins by fluorescence assay
T1 sequence (Q9BY41 whole entry): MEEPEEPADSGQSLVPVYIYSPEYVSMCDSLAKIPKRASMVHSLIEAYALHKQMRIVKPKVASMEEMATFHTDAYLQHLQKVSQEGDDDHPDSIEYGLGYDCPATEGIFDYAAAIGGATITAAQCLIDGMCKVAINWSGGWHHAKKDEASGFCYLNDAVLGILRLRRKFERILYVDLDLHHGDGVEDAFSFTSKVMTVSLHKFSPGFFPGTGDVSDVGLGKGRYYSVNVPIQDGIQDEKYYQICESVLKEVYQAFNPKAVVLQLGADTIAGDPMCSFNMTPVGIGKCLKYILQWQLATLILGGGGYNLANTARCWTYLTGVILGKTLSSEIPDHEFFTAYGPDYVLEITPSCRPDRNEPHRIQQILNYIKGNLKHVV

[1] = target: T2, Polyamine deacetylase HDAC10 (Homo sapiens, UniProt Q969S8); test: Inhibition of human HDAC10 using RHKKAc as substrate
T2 sequence (Q969S8 whole entry): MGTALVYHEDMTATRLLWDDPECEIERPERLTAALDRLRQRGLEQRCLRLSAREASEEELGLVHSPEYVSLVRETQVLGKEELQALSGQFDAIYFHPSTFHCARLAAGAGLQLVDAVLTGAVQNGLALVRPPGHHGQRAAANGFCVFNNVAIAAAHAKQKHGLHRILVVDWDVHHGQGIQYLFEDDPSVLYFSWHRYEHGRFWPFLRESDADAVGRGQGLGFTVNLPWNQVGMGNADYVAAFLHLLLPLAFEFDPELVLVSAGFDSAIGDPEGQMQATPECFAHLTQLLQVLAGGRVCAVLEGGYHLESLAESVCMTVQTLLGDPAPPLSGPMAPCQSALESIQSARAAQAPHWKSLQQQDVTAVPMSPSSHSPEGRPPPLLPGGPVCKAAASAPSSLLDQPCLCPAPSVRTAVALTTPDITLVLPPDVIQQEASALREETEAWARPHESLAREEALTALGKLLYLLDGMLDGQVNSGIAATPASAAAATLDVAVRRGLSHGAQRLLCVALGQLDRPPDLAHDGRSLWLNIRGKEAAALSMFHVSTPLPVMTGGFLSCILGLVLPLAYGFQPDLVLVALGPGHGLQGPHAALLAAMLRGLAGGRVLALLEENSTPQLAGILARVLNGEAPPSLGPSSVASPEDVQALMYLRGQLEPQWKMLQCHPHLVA

U-266 [2] = test: Antiproliferative activity against human U266 cells after 48 hrs by SRB assay; format: functional; details: U-266, 48 h
How it was run: (§1)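 Cells were exposed to test compounds at the indicated concentrations for 48 h. They were then fixed with 10% trichloroacetic acid, stained 30 min with 0.4% SRB in 1% AcOH, and washed with 1% AcOH. Bound dye was solubilized in 10 mM Tris base and OD read at 510 nm. Lines cultured in RPMI 1640 with 20% FBS and penicillin/streptomycin, 37°C, 5% CO2.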

Histone deacetylase 11 = target: T3, Histone deacetylase 11 (Homo sapiens, UniProt Q96DB2); test: Inhibition of recombinant human N-terminal Strep2-tagged HDAC11 (1 to 347 residues) expressed in baculovirus infected insect cells using Boc-Lys(TFA)-AMC as substrate after 60 mins by fluorescence assay
T3 sequence (Q96DB2 whole entry): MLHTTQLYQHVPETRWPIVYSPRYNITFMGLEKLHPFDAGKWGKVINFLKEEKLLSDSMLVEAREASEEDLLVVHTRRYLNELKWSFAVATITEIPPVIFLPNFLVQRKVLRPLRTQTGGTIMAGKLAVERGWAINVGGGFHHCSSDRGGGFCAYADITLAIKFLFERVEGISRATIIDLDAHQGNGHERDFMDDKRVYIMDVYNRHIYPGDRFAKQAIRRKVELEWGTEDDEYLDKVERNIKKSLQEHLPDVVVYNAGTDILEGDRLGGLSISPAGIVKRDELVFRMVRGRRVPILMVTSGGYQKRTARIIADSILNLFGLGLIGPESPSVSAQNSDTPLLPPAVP

Histone deacetylase 1 = Histone deacetylase 1 (Homo sapiens, UniProt Q13547); test: Inhibition of full length recombinant human C-terminal FLAG/His-tagged HDAC1 expressed in baculovirus infected sf21 cells using RHK-K(Ac)-AMC as substrate after 60 mins by fluorescence assay
RPMI-8226 = test: Antiproliferative activity against human RPMI8226 cells after 48 hrs by SRB assay; format: functional; details: RPMI-8226, 48 h; how it was run: as §1
U-266 [3] = test: Cell cycle arrest in human U266 cells assessed as accumulation at S phase at 5 uM after 24 hrs in presence of bortezomib by propidium iodide staining based flow cytometry (reference value: 14.05%); format: functional
U-266 [4] = test: Cell cycle arrest in human U266 cells assessed as accumulation at G2/M phase at 5 uM after 24 hrs by propidium iodide staining based flow cytometry (reference value: 35.13%); format: functional
[5] = Half life in beagle dog hepatocytes at 10 uM by LC-MS/MS analysis; format: ADME, cell-based, Canis lupus familiaris, Hepatocyte
How it was run: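 Substrate depletion in cryopreserved hepatocytes (male SD rat, male beagle dog, human). Compound at 10 µM incubated at 37 °C for up to 4 h. Cell density approximately 0.5 × 10^6 hepatocytes/well for rat and dog, 0.24 × 10^6/well for human. Half-life and CLint derived from depletion; % remaining at 60 min also reported.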

Mus musculus = test: Toxicity in nude mouse xenografted with human RPMI8226 cells assessed as change in body weight at 30 mg/kg, iv or ip administered for 5 days followed by 2 days off for 35 days cotreated with bortezomib; format: organism-based; details: in vivo
How it was run: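 Male 8-week nude mice implanted sc with 1×10^7 RPMI 8226 cells, randomized at ~200 mm3 (n = 8). […] Vehicle: 0.5% EtOH/0.5% Cremophor in 5% dextran.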

[6] = Apparent permeability from apical to basolateral side in human Caco2 cells assessed as drug recovery at 10 uM after 2 hrs by LC-MS/MS analysis; format: ADME, cell-based; details: Caco-2, read-out: Drug recovery
How it was run: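 Caco-2 cells seeded at 8.4 × 10^4 cells/cm2 on polycarbonate inserts for 21 days. For A→B, donor was apical (HBSS/MES pH 6.5, 10 µM compound) and receiver basolateral (HBSS/HEPES pH 7.4). For B→A, donor was basolateral (HBSS/HEPES pH 7.4, 10 µM) and receiver apical (HBSS/MES pH 6.5). Incubated at 37 °C for 2 h. Receiver sampled at 30, 60, 90 and 120 min, donor at 0 and 120 min.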

Chain of Histone deacetylase 1 (Q13547 whole entry): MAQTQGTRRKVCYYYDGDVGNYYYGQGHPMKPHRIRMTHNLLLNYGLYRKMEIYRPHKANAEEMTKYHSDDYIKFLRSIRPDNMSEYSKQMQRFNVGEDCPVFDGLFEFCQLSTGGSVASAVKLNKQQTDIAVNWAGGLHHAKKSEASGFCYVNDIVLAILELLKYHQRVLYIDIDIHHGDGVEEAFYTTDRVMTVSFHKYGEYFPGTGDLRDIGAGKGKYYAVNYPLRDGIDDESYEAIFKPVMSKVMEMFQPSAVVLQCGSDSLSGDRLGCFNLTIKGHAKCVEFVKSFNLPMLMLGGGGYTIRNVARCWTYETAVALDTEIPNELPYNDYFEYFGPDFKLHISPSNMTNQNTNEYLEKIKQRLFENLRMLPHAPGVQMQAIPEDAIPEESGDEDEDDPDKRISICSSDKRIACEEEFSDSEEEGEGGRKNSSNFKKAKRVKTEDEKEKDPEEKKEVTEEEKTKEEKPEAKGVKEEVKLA
Chain of Histone deacetylase 5 (Q9UQL6 whole entry, the tested form may be a part): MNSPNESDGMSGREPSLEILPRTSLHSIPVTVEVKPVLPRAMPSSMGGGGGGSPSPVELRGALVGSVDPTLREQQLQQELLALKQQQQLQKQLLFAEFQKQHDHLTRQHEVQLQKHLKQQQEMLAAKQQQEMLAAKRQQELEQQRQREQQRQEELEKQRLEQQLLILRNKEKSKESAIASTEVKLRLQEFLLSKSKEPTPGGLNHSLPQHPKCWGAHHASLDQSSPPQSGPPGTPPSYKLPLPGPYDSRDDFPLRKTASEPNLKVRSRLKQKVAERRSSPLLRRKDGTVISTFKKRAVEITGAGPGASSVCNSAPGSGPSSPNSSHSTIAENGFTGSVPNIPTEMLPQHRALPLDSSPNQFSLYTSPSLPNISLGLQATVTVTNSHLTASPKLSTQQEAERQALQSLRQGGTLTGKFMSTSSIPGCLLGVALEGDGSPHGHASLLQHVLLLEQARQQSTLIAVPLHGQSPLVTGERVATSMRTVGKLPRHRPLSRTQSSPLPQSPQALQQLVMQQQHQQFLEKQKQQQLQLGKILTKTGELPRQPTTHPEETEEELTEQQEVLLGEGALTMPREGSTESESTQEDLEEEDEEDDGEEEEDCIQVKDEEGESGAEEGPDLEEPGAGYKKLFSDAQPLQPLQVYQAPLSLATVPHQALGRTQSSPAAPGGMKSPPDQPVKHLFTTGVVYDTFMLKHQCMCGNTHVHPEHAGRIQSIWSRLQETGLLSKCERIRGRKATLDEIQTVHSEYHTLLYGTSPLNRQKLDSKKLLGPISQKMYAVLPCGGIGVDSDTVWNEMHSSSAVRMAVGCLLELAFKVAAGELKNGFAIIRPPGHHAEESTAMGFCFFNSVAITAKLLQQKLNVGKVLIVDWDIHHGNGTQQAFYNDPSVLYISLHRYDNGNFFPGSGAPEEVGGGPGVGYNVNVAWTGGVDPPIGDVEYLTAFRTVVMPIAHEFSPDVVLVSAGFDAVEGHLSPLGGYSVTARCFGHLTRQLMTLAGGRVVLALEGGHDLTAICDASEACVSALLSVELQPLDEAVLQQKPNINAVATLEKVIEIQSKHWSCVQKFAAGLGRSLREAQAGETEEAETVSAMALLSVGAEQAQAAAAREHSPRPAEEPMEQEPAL

IC50 (Histone deacetylase 5) [µM]	IC50 (Histone deacetylase 8) [µM]	IC50 [1] [µM]	IC50 (Histone deacetylase 11) [µM]	IC50 (Histone deacetylase 1) [µM]	GI50 (RPMI-8226) [µM]	half-life at 10 µM [5] [h]	recovery at 2 h, 10 µM [6] [%]	SMILES	GI50 (U-266 [2]) [µM]	Activity (U-266 [3]) [%]	Activity (U-266 [4]) [%]	Activity (Mus musculus)
2.25	0.636	1.26	1	7.05	11			O=C(NO)c1ccc(CNc2cccc3ncccc23)cc1	28.4			
3.11	1.19	9.79	0.376	9.55	7.49	1.97	72.2	O=C(NO)c1ccc(CNc2cccc3cccnc23)cc1	40.6	7.56	23.3	Non-Toxic
